{"source": "ChEMBL document CHEMBL5214907", "about": "(J Med Chem, 2021)", "biological_target": "Neuronal acetylcholine receptor; alpha9/alpha10 (Homo sapiens, UniProt Q9GZZ6+Q9UGM1)", "sequence (Q9UGM1 whole entry)": "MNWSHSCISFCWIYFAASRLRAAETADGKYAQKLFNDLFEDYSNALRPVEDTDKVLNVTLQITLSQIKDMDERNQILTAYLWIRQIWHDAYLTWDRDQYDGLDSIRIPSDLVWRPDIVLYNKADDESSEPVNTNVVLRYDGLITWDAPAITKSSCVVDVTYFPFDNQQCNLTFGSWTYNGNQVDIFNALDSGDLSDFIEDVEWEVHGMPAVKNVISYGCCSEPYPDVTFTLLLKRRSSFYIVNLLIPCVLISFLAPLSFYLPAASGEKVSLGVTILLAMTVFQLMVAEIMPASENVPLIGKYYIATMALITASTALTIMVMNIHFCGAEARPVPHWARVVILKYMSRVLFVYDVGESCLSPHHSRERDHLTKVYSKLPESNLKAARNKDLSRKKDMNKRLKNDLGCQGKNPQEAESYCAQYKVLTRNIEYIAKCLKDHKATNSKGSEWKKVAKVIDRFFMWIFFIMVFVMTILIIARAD", "sequence (Q9GZZ6 whole entry)": "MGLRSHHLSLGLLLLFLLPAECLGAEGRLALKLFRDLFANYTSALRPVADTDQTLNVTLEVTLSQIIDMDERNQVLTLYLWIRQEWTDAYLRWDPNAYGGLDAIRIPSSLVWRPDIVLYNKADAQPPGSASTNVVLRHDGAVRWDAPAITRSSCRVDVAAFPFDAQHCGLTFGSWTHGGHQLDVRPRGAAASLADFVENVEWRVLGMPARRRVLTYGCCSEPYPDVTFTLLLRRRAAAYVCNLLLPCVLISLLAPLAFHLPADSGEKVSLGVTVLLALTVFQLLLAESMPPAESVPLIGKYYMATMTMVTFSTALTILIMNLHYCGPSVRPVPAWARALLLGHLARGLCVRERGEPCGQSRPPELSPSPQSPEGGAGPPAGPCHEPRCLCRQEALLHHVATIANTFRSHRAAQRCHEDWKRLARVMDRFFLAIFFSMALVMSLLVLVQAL", "experiment": "Inhibition of human alpha9alpha10 nAChR expressed in xenopus oocytes assessed as inhibition of Ach- induced response at -70 mV holding potential and measured for 1 to 5 days in presence of Ach stimulation by voltage-clamp based electrophysiological method", "type": "cell-based, Oocyte", "outline": "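Two-electrode voltage clamp on Xenopus oocytes expressing human α9α10, recorded 1–5 d after injection. Held at −70 mV at room temperature in Ca²⁺-containing ND-96. A 1 s pulse of 100 µM ACh was given every 60 s and peptide was flowed on. IC50 with 95% CI from 3–5 separate oocytes.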"}
{"smiles": "C[C@@H](O)[C@@H]1NC(=O)[C@H]2NC(=O)[C@H](NC(=O)CN)CSSC[C@H](NC(=O)[C@H](CCCNC(=N)N)NC(=O)[C@@H]3CCCN3C(=O)[C@H](CC(=O)O)NC1=O)C(=O)N[C@@H](CCCNC(=N)N)C(=O)N[C@@H](Cc1ccc(O)c(I)c1)C(=O)N[C@@H](CCCN)C(=O)N[C@H](C(=O)N[C@H](CC(=O)N[C@@H](CCC(=O)O)C(=O)O)Cc1ccc(O)cc1)CSSC2(C)C", "values": [{"measurement": "IC50", "result": 0.4, "unit": "nM"}]}
{"smiles": "C[C@@H](O)[C@@H]1NC(=O)[C@H]2NC(=O)[C@H](NC(=O)CN)CSSC[C@H](NC(=O)[C@H](CCCNC(=N)N)NC(=O)[C@@H]3CCCN3C(=O)[C@H](CC(=O)O)NC1=O)C(=O)N[C@@H](CCCNC(=N)N)C(=O)N[C@@H](Cc1ccc(O)c(I)c1)C(=O)N[C@@H](CCCN)C(=O)N[C@H](C(=O)N[C@H](CC(=O)N[C@H](CCCNC(=N)N)C(=O)O)Cc1ccc(O)cc1)CSSC2(C)C", "values": [{"measurement": "IC50", "result": 4, "unit": "nM"}]}
{"smiles": "C[C@@H](O)[C@@H]1NC(=O)[C@H]2NC(=O)[C@H](NC(=O)CN)CSSC[C@H](NC(=O)[C@H](CCCNC(=N)N)NC(=O)[C@@H]3CCCN3C(=O)[C@H](CC(=O)O)NC1=O)C(=O)N[C@@H](CCCNC(N)=O)C(=O)N[C@@H](Cc1ccc(O)c(I)c1)C(=O)N[C@@H](CCC(N)=O)C(=O)N[C@H](C(=O)N[C@@H](Cc1ccc(O)cc1)C(=O)O)CSSC2(C)C", "values": [{"measurement": "IC50", "result": 1.3, "unit": "nM"}]}
{"smiles": "C[C@@H](O)[C@@H]1NC(=O)[C@H]2NC(=O)[C@H](NC(=O)CN)CSSC[C@H](NC(=O)[C@H](CCCNC(=N)N)NC(=O)[C@@H]3CCCN3C(=O)[C@H](CC(=O)O)NC1=O)C(=O)N[C@@H](CCCNC(=N)N)C(=O)N[C@@H](Cc1ccc(O)c(I)c1)C(=O)N[C@@H](CCCN)C(=O)N[C@H](C(=O)N[C@H](CC(=O)N[C@@H](CCCN)C(=O)O)Cc1ccc(O)cc1)CSSC2(C)C", "values": [{"measurement": "IC50", "result": 0.34, "unit": "nM"}]}
{"smiles": "C[C@@H](O)[C@@H]1NC(=O)[C@@H]2CSSC[C@@H](C(=O)N[C@@H](Cc3ccc(O)cc3)C(=O)O)NC(=O)[C@H](CCC(N)=O)NC(=O)[C@H](Cc3ccc(O)c(I)c3)NC(=O)[C@H](CCCNC(N)=O)NC(=O)[C@@H](NC(=O)[C@H](CCCNC(=N)N)NC(=O)[C@@H]3CCCN3C(=O)[C@H](CC(=O)O)NC1=O)C(C)(C)SSC[C@@H](NC(=O)CN)C(=O)N2", "values": [{"measurement": "IC50", "result": "> 1000", "unit": "nM"}]}
